Test system: MS2 coat protein
Assay: apparent Kd, MS2 coat protein; higher = weaker binding; RNA-MaP array; FMN 200 µM where present
Summary of the method: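 Binding was read on Illumina sequencing-chip clusters where stalled E. coli RNA polymerase had transcribed each design. A titration of SNAP-549-labelled MS2 coat protein began at 0.7 or 1.5 nM and doubled to 3 µM, once without ligand and once with constant ligand, in 100 mM Tris-HCl pH 7.5, 80 mM KCl, 4 mM MgCl2, BSA, DTT, yeast tRNA and Tween-20. The apparent Kd is the median of filtered per-cluster binding-curve fits, based on green signal normalised to red-channel RNA signal and control-cluster median Fmax.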

[1] = designed as: OFF switch for flavin mononucleotide, no ligand
[2] = ligand present: flavin mononucleotide, designed as: OFF switch for flavin mononucleotide
[3] = designed as: ON switch for flavin mononucleotide, no ligand
[4] = ligand present: flavin mononucleotide, designed as: ON switch for flavin mononucleotide

Sequence: AGUGCCUCGAGAGGAUAUAUACAUGAGGAUCACCCAUGUAACGAGGUGGAAACACCUCGAAAUGUAUAGAAGGCUCGAGGCACA
- apparent Kd [1]: 28.4 nM
- apparent Kd [2]: 50 nM

Sequence: CACUCACAUGAGGAUCACCCAUGUCCUAGCAGGUCAGGAUAUAGCUCGGAUGCGUUGAGGCUAGAAGGGACAGGUU
- apparent Kd [3]: 116 nM
- apparent Kd [4]: 68.5 nM

Sequence: UUUUUCUCAGGAUAUACAUGAGGAUCACCCAUGUAUAUUAGGAAUAAUACAUGGGAAUGUAGAAGGGAGCUCAU
- apparent Kd [1]: 128 nM
- apparent Kd [2]: 98.4 nM

Sequence: UGUGCCUCGAGAGGAUAUAUACAUGAGGAUCACCCAUGUAACGAGGUGGAAACACCUCGAAAUGUAUAGAAGGCUCGAGGCACA
- apparent Kd [1]: 27.7 nM
- apparent Kd [2]: 49.6 nM

Sequence: AAUUGACACGUAGGAUAUCGCUCUAUUUUAACACGAGAAGGACGUACAUGAGGAUCACCCAUGUUUAAUGGUGUAGAUAAGUUG
- apparent Kd [1]: 105 nM
- apparent Kd [2]: 228 nM

Sequence: GGAUUUACUGAGGAUAUUGCAUCACCCGACUGAUAAGAAGGCAGAACAUGAGGAUCACCCAUGUGGGUCGUCAA
- apparent Kd [1]: 21.9 nM
- apparent Kd [2]: 28.2 nM

Sequence: UAGAAGUCAGGAUAUGCAUGGCGGGACUUGCGUCGUGGCGUGCAGAAGGGACAUGAGGAUCACCCAUGUGGAGU
- apparent Kd [1]: 179 nM
- apparent Kd [2]: 230 nM

Sequence: UUUAUUUUGCAAGGAUAUGUUUAAUUUUAGUUUCCUUACACAUGAGGAUCACCCAUGUUAUACUUACAGAAGGUGCGUAAUUUU
- apparent Kd [1]: 130 nM
- apparent Kd [2]: 103 nM

Sequence: AGCUAGUGAGGAUAUACGAACAUGUCAAAAGACGUGAGGGAACAUGAGGAUCACCCAUGUAGAAGGCACUAGCA
- apparent Kd [1]: 38.8 nM
- apparent Kd [2]: 33 nM

Sequence: UUCAGCGAUCAAGGAUAUCUAUAAACAUGCGGACAUGAGGAUCACCCAUGUUGAUCACCCAUGUGGGAGAAGGUGAACAUGAGG
- apparent Kd [3]: 174 nM
- apparent Kd [4]: 72.9 nM

Sequence: AUCAGCUCCUCAGGAUAUACGUCACUGCGUCAGCAGUGUGGUAAGAUCACAUGAGGAUCACCCAUGUAGAAGGGACGAGCUGAU
- apparent Kd [1]: 31.8 nM
- apparent Kd [2]: 140 nM

Sequence: CUACAUGAGGAUCACCCAUGUGCACACCGGAUCGGCGUGCGCAGAAGGGCCAUGGAGAAAGCCAGGCAGGAUAUGCAAAGGGCU
- apparent Kd [3]: 396 nM
- apparent Kd [4]: 189 nM

Sequence: AUGCCUUAUGUAGGAUAUGCAUAGCGUUGCUAUGCAGAAGGACAUGAGGAUCACCCAUGUAUGUUAUCAUUACAUAUCUGGCAU
- apparent Kd [1]: 27.6 nM
- apparent Kd [2]: 271 nM

Sequence: ACAUGAGGAUCACCCAUGUAUUACAUGGUUAAGUUUAUUAACAGAAGGCGAAAUUACCACUUGGUCGAGGAUAUGUAUUCUAUU
- apparent Kd [1]: 40.3 nM
- apparent Kd [2]: 40.7 nM

Sequence: UUAGCAACAUGAGGAUCACCCAUGUAGGAUAUCGCUAUUGUAAUCAUGAAACAUGAUUACAAUAGCGAGAAGGACAUAUGCUAU
- apparent Kd [1]: 10.1 nM
- apparent Kd [2]: 11.7 nM

Sequence: UCUCGAUGUGUAGGAUAUCUGAUCACUAUGACAAGAGAAGGGCACAUGAGGAUCACCCAUGUGGAGGACCACUGGUUCAGAUUA
- apparent Kd [1]: 35.8 nM
- apparent Kd [2]: 64.9 nM

Sequence: UUGGACGUCGUAGGAUAUGUAGGAUAUUCCUACAUGAGGAUCACCCAUGUUGAGAUGGAAGAAGGACAGAAGGACGAUGUCCAU
- apparent Kd [3]: 25.3 nM
- apparent Kd [4]: 4.05 nM

Sequence: UGGCUACAUGAGGAUCACCCAUGUCAGGAUAUGCCGUUGGAUUGCCUUCGUCGUUCGGGUAGAAGGGACUGCGG
- apparent Kd [1]: 22.1 nM
- apparent Kd [2]: 21.5 nM

Sequence: GGGUACAUCGGAGGAUAUCAUGUAAAUACAUGAGGAUCACCCAUGUCAAUGGAGACAUCGGAGAUUGAGAAGGCCGAUGUACCG
- apparent Kd [3]: 86.1 nM
- apparent Kd [4]: 340 nM

Sequence: UGGUACUAGGGAGGAUAUGGGAAGAUACAUGAGGAUCACCCAUGUUUAAGAAUGCCGACAGGCAACUAGAAGGCCCUAGUACCU
- apparent Kd [3]: 414 nM
- apparent Kd [4]: 20.2 nM

Sequence: UUACUCAUGUAAGGAUAUGCAGCCGUUUCGGCUGCAGAAGGUACUAUAAUACAUGAGGAUCACCCAUGUCUUUUUAAAUUUUAC
- apparent Kd [3]: 109 nM
- apparent Kd [4]: 35.2 nM

Sequence: GGAUUAAUAGUCCACAUGAGGAUCACCCAUGUAGUAUUUUGCAAGGAUAUGGUGGGACUUCGUGGCCAGAAGGUGUAAAGGAUC
- apparent Kd [3]: 128 nM
- apparent Kd [4]: 99.2 nM

Sequence: CGCUGGUGACAGCAUCCAUCAAAACAUGAGGAUCACCCAUGUAGAAGGCUGUACGGUUACCGUACAGAGGAUAUACAAUGAUGA
- apparent Kd [1]: 15.9 nM
- apparent Kd [2]: 26.4 nM

Sequence: UGAGCAACAGGAUAUAUGUGGCGUCCGUGAGGACGAAGGUUACAUGAGGAUCACCCAUGUAGAAGGGUUGUUCU
- apparent Kd [1]: 169 nM
- apparent Kd [2]: 366 nM

Sequence: GGAUCGAAUGUGAGGAUAUGCUGGUCCUUGGAUCAGCAGAAGGCACAUGAGGAUCACCCAUGUGACUAAGAUCC
- apparent Kd [1]: 32.7 nM
- apparent Kd [2]: 248 nM

Sequence: CGCAACAUACAGAAGGAGUAAUUUAGAAGUGUACUAGGAUAUGUUUACAUGAGGAUCACCCAUGUCGAUGGGUAAAUAGUUGCG
- apparent Kd [1]: 988 nM
- apparent Kd [2]: 437 nM

Sequence: GCAGAUCACGUGAGGAUAUCGUCUACCUCGGUAGUCGAGAAGGCACAUGAGGAUCACCCAUGUGAGUGUUCUGC
- apparent Kd [1]: 20.1 nM
- apparent Kd [2]: 19.5 nM

Sequence: AAAACAUGAGGAUCACCCAUGUAAAGAUCAAUUAAAAUGAGUGAGGAUAUACUAAAUUAUUUAUAGUAGAAGGCACUGGGUACA
- apparent Kd [3]: 25 nM
- apparent Kd [4]: 26.3 nM

Sequence: GGAUAGGACAGAGGAUAUACGGAUAGGAUCUACUAUCCUCCUUAAAUAACAUGAGGAUCACCCAUGUAGAAGGCUGUCCUAUCG
- apparent Kd [1]: 16.9 nM
- apparent Kd [2]: 40.5 nM

Sequence: CUUUUGUGAGGAUAUCAGUAGUAAAUAAAUAAAUUAACUACUGAGAAGGCACAUGAGGAUCACCCAUGUUCCUU
- apparent Kd [1]: 13 nM
- apparent Kd [2]: 29.4 nM

Sequence: GGUUAUUGCAAGGAUAUGCUUUUUUGUGAAAUUGCAGAAGGUGCAACAUGAGGAUCACCCAUGUUGGAUGGGUU
- apparent Kd [1]: 104 nM
- apparent Kd [2]: 131 nM

Sequence: GAACUGAGGCAAAGCUUUAGUCGUACAUGAGGAUCACCCAUGUAGGAUAUGGUAGGCUUUGCUUACCAGAAGGACAGAGUGAUC
- apparent Kd [1]: 102 nM
- apparent Kd [2]: 139 nM

Sequence: GGAAGACAAAGUCUUCCAAAUCGAACAUGAGGAUCACCCAUGUAGGAUAUGCUACUCAAAGAGUAGCAGAAGGACAUGUGCUUU
- apparent Kd [1]: 40.1 nM
- apparent Kd [2]: 193 nM

Sequence: CAGCAUAAGUAGAAGGCUAUAUAUUUAAUUAUAUAAGGAUAUACAUGAGGAUCACCCAUGUGUUCCAGCUGAAUAAUAAUAUAU
- apparent Kd [1]: 5.49 nM
- apparent Kd [2]: 5.82 nM

Sequence: GUAAAGUGAGGAUAUGGUAAUUUAAUUAUUAAUUAAUUAAUCCAGAAGGCACAUGAGGAUCACCCAUGUAAAGG
- apparent Kd [1]: 39.6 nM
- apparent Kd [2]: 74.6 nM

Sequence: CAGCGGGCAGGAUAUGCACCUUGAGACAAAUGUCUGUCCGGACAUGAGGAUCACCCAUGUAGAAGGGCCACGGA
- apparent Kd [1]: 55.4 nM
- apparent Kd [2]: 44.5 nM

Sequence: CUGCUCCGUGUAGGAUAUGCAUACUCCCAUUAUGCAGAAGGACAUGAGGAUCACCCAUGUAUGUUAUUAUCAUGUGUUGCGUGC
- apparent Kd [1]: 42.5 nM
- apparent Kd [2]: 185 nM

Sequence: AGACUGAAGCAAGGAUAUUGUAAGGUUAAUGUACAAGAAGGUGCUGUUUAUGUCUCUUAACAUGAGGAUCACCCAUGUUUUGGU
- apparent Kd [3]: 23.9 nM
- apparent Kd [4]: 19.9 nM

Sequence: CCUGCACAUGAGGAUCACCCAUGUCAGGAUAUCUCGCCGCGAAGAGCAACACGGUAUUAGAGAAGGGACACGGG
- apparent Kd [1]: 28.1 nM
- apparent Kd [2]: 36.5 nM

Sequence: GUAUCUCACUGAGGAUAUUUACGAUUAGUGUAGACAUGAGGAUCACCCAUGUGGCGUUAGUCACGGGAGAAGGCAGUGCGAUAC
- apparent Kd [3]: 114 nM
- apparent Kd [4]: 20 nM

Sequence: CUCAGCUCGUCAGGAUAUACGUCACUGCUUCGGCAGUGUGGUAAGAUCACAUGAGGAUCACCCAUGUAGAAGGGACGAGCUGAA
- apparent Kd [1]: 12.8 nM
- apparent Kd [2]: 266 nM

Sequence: AUUUAUGGCCAGAAGGACAUGAGGAUCACCCAUGUAGGAUAUGGACGAUUUUGCUUGGCGGUUCGUUUAGGAAGCACCGGUGGU
- apparent Kd [3]: 23.8 nM
- apparent Kd [4]: 7.18 nM

Sequence: UUUAUAAAUUAGAAGGCGAGAUAAAUUACAAUAGACAUGAGGAUCACCCAUGUGUACCCAUGUUUUGAGGAUAUAGUCAUAUAU
- apparent Kd [3]: 1140 nM
- apparent Kd [4]: 624 nM

Sequence: AUAUUAAUAGUAAGGAUAUGCGUGUAUGUAGUUAUGCAGAAGGUACAUGAGGAUCACCCAUGUAUUAAUGUGUA
- apparent Kd [1]: 14.2 nM
- apparent Kd [2]: 15.4 nM

Sequence: CCUGUGUGAGGAUAUGGUGUUGGAAAAAAGGAAUAGCUCCUCCAGAAGGCACAUGAGGAUCACCCAUGUCGUGG
- apparent Kd [1]: 21.4 nM
- apparent Kd [2]: 53.2 nM

Sequence: UUGAGGUAAGGAUAUAUUAGGAGCGAAGUUACUUGUUUUUUAUAGAAGGUACAUGAGGAUCACCCAUGUGAAUA
- apparent Kd [1]: 27.7 nM
- apparent Kd [2]: 23.4 nM

Sequence: AAUCGAUGAUCAGGAUAUGUGGAGCCUCUAAGCGAAGAGGCGUACAUGAGGAUCACCCAUGUGACACAGAAGGGAUACAUGCGG
- apparent Kd [3]: 64.2 nM
- apparent Kd [4]: 8.2 nM

Sequence: CUAUUUUGUGCCUCAUGUACAUGAGGAUCACCCAUGUUAACUUAGGAUAUAUUUAUAUUGUUAGAGUAGAAGGAAGUACAAUUU
- apparent Kd [1]: 30.2 nM
- apparent Kd [2]: 27.1 nM

Reference: the EternaBench riboswitch data
